≈ marks a conversion by molar mass, not a printed value.
Experiments:
[1] = system: Streptococcus pyogenes; assay: In vitro antibacterial activity against Streptococcus pyogenes strain 9604; assay type: functional
Summary of the method: (§1)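 MIC by serial twofold dilution of compound in Mueller-Hinton agar. The agar surface or broth was inoculated with a suitably diluted 18-24-h broth culture, then incubated at 37 °C for 17 h. MIC was read as the lowest concentration inhibiting visible growth.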

[2] = system: Escherichia coli; assay: In vitro antibacterial activity against Escherichia coli strain 15119; assay type: functional; summary of the method: as §1
[3] = system: Providencia rettgeri; assay: In vitro antibacterial activity against Providencia rettgeri strain 21203; assay type: functional; summary of the method: as §1
[4] = system: Escherichia coli; assay: In vitro antibacterial activity against Escherichia coli strain 20341; assay type: functional; summary of the method: as §1
[5] = system: Staphylococcus aureus; assay: In vitro antibacterial activity against Staphylococcus aureus strain 9606 (Penicillin resistant); assay type: functional
Summary of the method: (§2)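 MIC by serial twofold dilution in Mueller-Hinton agar. Agar surface or broth inoculated with a suitably diluted 18-24-h broth culture. Plates and broth tubes incubated at 37 °C for 17 h. MIC taken as the lowest concentration that inhibited visible growth.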

[6] = system: Morganella morganii; assay: In vitro antibacterial activity against Morganella morganii strain 15153; assay type: functional; summary of the method: as §1
[7] = system: Enterococcus faecalis; assay: In vitro antibacterial activity against Streptococcus faecalis strain 20688; assay type: functional; summary of the method: as §1
[8] = system: Enterobacter cloacae; assay: In vitro antibacterial activity against Enterobacter cloacae strain 9659; assay type: functional; summary of the method: as §1
[9] = system: Staphylococcus aureus; assay: In vitro antibacterial activity against Staphylococcus aureus strain 9537; assay type: functional; summary of the method: as §2
[10] = system: Streptococcus pneumoniae; assay: In vitro antibacterial activity against Streptococcus pneumoniae strain 9585; assay type: functional; summary of the method: as §1
[11] = system: Klebsiella pneumoniae; assay: In vitro antibacterial activity against Klebsiella pneumoniae strain 20468; assay type: functional; summary of the method: as §1
[12] = system: Enterobacter cloacae; assay: In vitro antibacterial activity against Enterobacter cloacae strain 9656; assay type: functional; summary of the method: as §1
[13] = system: Staphylococcus aureus; assay: In vitro antibacterial activity against Staphylococcus aureus strain 9537 + 50% serum; assay type: functional
Summary of the method: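 Serial twofold dilution MIC with 50% human serum present. Mueller-Hinton agar or broth was inoculated with a suitably diluted 18-24-h broth culture and incubated at 37 °C for 17 h. The endpoint was the lowest concentration that stopped visible growth.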

[14] = system: Klebsiella pneumoniae; assay: In vitro antibacterial activity against Klebsiella pneumoniae strain 15130; assay type: functional; summary of the method: as §1
[15] = system: Proteus mirabilis; assay: In vitro antibacterial activity against Proteus mirabilis strain 9716; assay type: functional; summary of the method: as §1
[16] = system: Proteus mirabilis; assay: In vitro antibacterial activity against Proteus mirabilis strain 9900; assay type: functional; summary of the method: as §1
[17] = system: Serratia marcescens; assay: In vitro antibacterial activity against Serratia marcescens strain 20019; assay type: functional; summary of the method: as §1
[18] = system: Providencia rettgeri; assay: In vitro antibacterial activity against Providencia rettgeri strain 21203

Row | SMILES | MIC [1] [µg/mL] | MIC [2] [µg/mL] | MIC [3] [µg/mL] | MIC [4] [µg/mL] | MIC [5] [µg/mL] | MIC [6] [µg/mL] | MIC [7] [µg/mL] | MIC [8] [µg/mL] | MIC [9] [µg/mL] | MIC [10] [µg/mL] | MIC [11] [µg/mL] | MIC [12] [µg/mL] | MIC [13] [µg/mL] | MIC [14] [µg/mL] | MIC [15] [µg/mL] | MIC [16] [µg/mL] | MIC [17] [µg/mL] | MIC [18] [µg/mL]
1 | CO/N=C(/C(=O)NC1C(=O)N2C(C(=O)O)=C(C)/C(=C/C(=O)OC)SC12)c1csc(N)n1.O=C(O)C(F)(F)F (stereo unspecified) | 0.016 | 2 | 32 | 2 | 4 | > 125 | 63 | > 125 | 2 | 0.016 | 32 | > 125 | 125 | 16 | 16 | 2 | > 125 | –
2 | COC(=O)/C=C1\SC2C(NC(=O)C(N)c3ccccc3)C(=O)N2C(C(=O)O)=C1C.O=C(O)C(F)(F)F (stereo unspecified) | 0.025 | > 125 | > 125 | > 125 | > 125 | > 125 | 63 | > 125 | 1 | 0.13 | > 125 | > 125 | 32 | > 125 | > 125 | > 125 | > 125 | –
3 | CO/N=C(/C(=O)NC1C(=O)N2C(C(=O)O)=C(C)/C(=C/C(=O)OC)SC12)c1ccco1 (stereo unspecified) | 0.25 (≈ 0.574 µM) | 16 (≈ 36.7 µM) | 32 (≈ 73.5 µM) | 63 (≈ 145 µM) | 4 (≈ 9.19 µM) | 63 (≈ 145 µM) | 32 (≈ 73.5 µM) | > 125 | 2 (≈ 4.59 µM) | 0.25 (≈ 0.574 µM) | > 125 | 63 (≈ 145 µM) | 63 | 16 (≈ 36.7 µM) | 4 (≈ 9.19 µM) | 4 (≈ 9.19 µM) | > 125 | –
4 | COC(=O)/C=C1\SC2C(NC(=O)C(O)c3ccccc3)C(=O)N2C(C(=O)O)=C1C (stereo unspecified) | 0.25 (≈ 0.597 µM) | > 125 | > 125 | > 125 | > 125 | > 125 | 16 (≈ 38.2 µM) | > 125 | 0.5 (≈ 1.19 µM) | 0.25 (≈ 0.597 µM) | > 125 | > 125 | 32 | > 125 | > 125 | 63 (≈ 151 µM) | > 125 | –
5 | COC(=O)/C=C1\SC2C(NC(=O)Cc3cccs3)C(=O)N2C(C(=O)O)=C1COC(C)=O (stereo unspecified) | 0.5 (≈ 1.07 µM) | 125 (≈ 268 µM) | > 125 | > 125 | 2 (≈ 4.29 µM) | > 125 | 4 (≈ 8.57 µM) | > 125 | 2 (≈ 4.29 µM) | 0.13 (≈ 0.279 µM) | 63 (≈ 135 µM) | > 125 | 63 | > 125 | 125 (≈ 268 µM) | 125 (≈ 268 µM) | > 125 | –
6 | COC(=O)/C=C1\SC2C(NC(=O)Cc3cccs3)C(=O)N2C(C(=O)O)=C1C (stereo unspecified) | 2 (≈ 4.9 µM) | 63 (≈ 154 µM) | 63 (≈ 154 µM) | 125 (≈ 306 µM) | 2 (≈ 4.9 µM) | 125 (≈ 306 µM) | 2 (≈ 4.9 µM) | > 125 | 0.13 (≈ 0.318 µM) | 0.25 (≈ 0.612 µM) | > 125 | > 125 | 63 | 125 (≈ 306 µM) | 32 (≈ 78.3 µM) | 16 (≈ 39.2 µM) | > 125 | –
7 | COC(=O)/C=C1/SC2C(NC(=O)Cc3cccs3)C(=O)N2C(C(=O)O)=C1C (stereo unspecified) | 2 (≈ 4.9 µM) | 125 (≈ 306 µM) | 4 (≈ 9.79 µM) | 125 (≈ 306 µM) | 1 (≈ 2.45 µM) | 16 (≈ 39.2 µM) | 8 (≈ 19.6 µM) | > 125 | 0.06 (≈ 0.147 µM) | 0.5 (≈ 1.22 µM) | > 125 | > 125 | 63 | > 125 | 4 (≈ 9.79 µM) | 32 (≈ 78.3 µM) | 4 (≈ 9.79 µM) | –
8 | CC(=O)OCC1=C(C(=O)O)N2C(=O)[C@@H](NC(=O)Cc3cccs3)[C@H]2SC1 [CEPHALOTHIN] | 0.06 (≈ 0.151 µM) | 16 (≈ 40.4 µM) | – | 32 (≈ 80.7 µM) | 0.5 (≈ 1.26 µM) | > 125 | 32 (≈ 80.7 µM) | > 125 | 0.06 (≈ 0.151 µM) | 0.03 (≈ 0.0757 µM) | > 125 | > 125 | 2 | 16 (≈ 40.4 µM) | 8 (≈ 20.2 µM) | 1 (≈ 2.52 µM) | > 125 | 63 (≈ 159 µM)
